Converted amounts (≈) assume the structure as drawn. The source made the active and inactive calls. The rule behind the calls is not given here.
Experiments:
[1] = biological target: DNA gyrase (Staphylococcus aureus) (UniProt P0A0K8+P20831); assay: Inhibition of Staphylococcus aureus DNA gyrase assessed as reduction in enzyme-catalyzed supercoiling of relaxed circular pBR322 DNA at 100 uM by agarose gel electrophoresis; format: protein-complex assay
Outline: (§1)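 Recombinant S. aureus gyrase kit, 0.5 U enzyme, relaxed pBR322 (250 ng/μL) in 40 mM HEPES·KOH pH 7.6, 10 mM Mg acetate, 10 mM DTT, 2 mM ATP, 500 mM K glutamate, 0.5 mg/mL albumin; 37 °C, 30 min.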

[2] = Inhibition of Staphylococcus aureus topoisomerase 4 assessed as reduction in decatenation of kDNA at 100 to 500 uM by gel electrophoresis method
Outline: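 Compounds were in DMSO, with water or DMSO as vehicle controls. Reactions were stopped with STEB plus chloroform:isoamyl alcohol and run on 1% agarose TAE gels stained with ethidium bromide. IC50 was taken from densitometry against reactions with and without enzyme.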

DNA gyrase = DNA gyrase (Staphylococcus aureus, UniProt P0A0K8+P20831); assay: Inhibition of Staphylococcus aureus DNA gyrase assessed as reduction in enzyme-catalyzed supercoiling of relaxed circular pBR322 DNA by agarose gel electrophoresis; format: protein-complex assay; outline: as §1
Staphylococcus aureus [3] = assay: Antimicrobial activity against methicillin-resistant Staphylococcus aureus USA300 NRS384 incubated for 16 hrs by CLSI based method; format: functional; conditions: USA300 NRS384, 16 h
Staphylococcus aureus [4] = assay: Antimicrobial activity against Staphylococcus aureus U1 incubated for 16 hrs by CLSI based method; format: functional; conditions: U1, 16 h
Klebsiella pneumoniae = assay: Antimicrobial activity against Klebsiella pneumoniae CKP4 incubated for 16 hrs by CLSI based method; format: functional; conditions: CKP4, 16 h
Escherichia coli [5] = assay: Antimicrobial activity against Escherichia coli 8314 incubated for 16 hrs by CLSI based method; format: functional; conditions: Escherichia coli, 8314, 16 h
Acinetobacter baumannii = assay: Antimicrobial activity against Acinetobacter baumannii 983709 incubated for 16 hrs by CLSI based method; format: functional; conditions: Acinetobacter baumannii, 983709, 16 h
Staphylococcus aureus [6] = assay: Antimicrobial activity against vancomycin-resistant Staphylococcus aureus VRSA1 incubated for 16 hrs by CLSI based method; format: functional; conditions: VRSA1, 16 h
Staphylococcus aureus [7] = assay: Antimicrobial activity against Staphylococcus aureus UAMS1 incubated for 16 hrs by CLSI based method; format: functional; conditions: UAMS1, 16 h
Escherichia coli [8] = assay: Antimicrobial activity against tolC and imp(-) containing Escherichia coli incubated for 16 hrs by CLSI based method; format: functional
[9] = tested on: Mycobacterium tuberculosis; assay: Antimicrobial activity against Mycobacterium tuberculosis mc2 6020 incubated for 16 hrs by alamar blue assay; format: functional; conditions: mc2 6020, 16 h
[10] = biological target: Voltage-gated inwardly rectifying potassium channel KCNH2 (Homo sapiens, UniProt Q12809)
Staphylococcus aureus [11] = assay: Antimicrobial activity against vancomycin intermediate-resistant Staphylococcus aureus Mu50 incubated for 16 hrs by CLSI based method; format: functional; conditions: Mu50, 16 h
Staphylococcus aureus [12] = assay: Antimicrobial activity against methicillin-resistant Staphylococcus aureus USA300-0114 incubated for 16 hrs by CLSI based method; format: functional; conditions: USA300-0114, 16 h
Staphylococcus aureus [13] = assay: Antimicrobial activity against ciprofloxacin-resistant Staphylococcus aureus CRC61 incubated for 16 hrs by CLSI based method; format: functional; conditions: CRC61, 16 h
Enterococcus faecium = assay: Antimicrobial activity against Enterococcus faecium 824-05 incubated for 16 hrs by CLSI based method; format: functional; conditions: 824-05, 16 h
[14] = biological target: T1, Ribonuclease P protein component (Staphylococcus aureus (strain COL)) (UniProt Q5HCI2); assay: Inhibition of Staphylococcus aureus RnpA
T1 sequence (whole entry): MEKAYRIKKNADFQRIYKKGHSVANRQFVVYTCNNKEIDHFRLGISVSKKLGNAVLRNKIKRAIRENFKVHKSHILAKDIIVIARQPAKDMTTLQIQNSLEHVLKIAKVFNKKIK

[15] = biological target: T2, Ribonuclease J 2 (Staphylococcus aureus (strain COL)) (UniProt Q5HGF6); assay: Inhibition of Staphylococcus aureus RNAse J2
T2 sequence (whole entry): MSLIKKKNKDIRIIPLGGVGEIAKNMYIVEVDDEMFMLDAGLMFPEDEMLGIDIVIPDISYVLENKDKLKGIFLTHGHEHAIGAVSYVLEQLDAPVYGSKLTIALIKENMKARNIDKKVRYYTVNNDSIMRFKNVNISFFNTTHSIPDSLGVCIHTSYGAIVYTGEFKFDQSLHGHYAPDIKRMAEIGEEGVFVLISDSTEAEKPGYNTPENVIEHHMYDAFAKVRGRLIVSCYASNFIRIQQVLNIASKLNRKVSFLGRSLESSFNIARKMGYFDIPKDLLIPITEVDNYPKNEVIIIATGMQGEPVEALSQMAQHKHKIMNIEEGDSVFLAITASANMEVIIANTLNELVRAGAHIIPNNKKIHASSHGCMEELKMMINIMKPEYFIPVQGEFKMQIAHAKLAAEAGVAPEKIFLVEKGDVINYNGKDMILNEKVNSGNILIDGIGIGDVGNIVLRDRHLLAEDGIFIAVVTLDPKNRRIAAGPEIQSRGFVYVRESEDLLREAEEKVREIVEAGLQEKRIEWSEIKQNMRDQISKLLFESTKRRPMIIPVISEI

Sequence of DNA gyrase (P0A0K8 whole entry): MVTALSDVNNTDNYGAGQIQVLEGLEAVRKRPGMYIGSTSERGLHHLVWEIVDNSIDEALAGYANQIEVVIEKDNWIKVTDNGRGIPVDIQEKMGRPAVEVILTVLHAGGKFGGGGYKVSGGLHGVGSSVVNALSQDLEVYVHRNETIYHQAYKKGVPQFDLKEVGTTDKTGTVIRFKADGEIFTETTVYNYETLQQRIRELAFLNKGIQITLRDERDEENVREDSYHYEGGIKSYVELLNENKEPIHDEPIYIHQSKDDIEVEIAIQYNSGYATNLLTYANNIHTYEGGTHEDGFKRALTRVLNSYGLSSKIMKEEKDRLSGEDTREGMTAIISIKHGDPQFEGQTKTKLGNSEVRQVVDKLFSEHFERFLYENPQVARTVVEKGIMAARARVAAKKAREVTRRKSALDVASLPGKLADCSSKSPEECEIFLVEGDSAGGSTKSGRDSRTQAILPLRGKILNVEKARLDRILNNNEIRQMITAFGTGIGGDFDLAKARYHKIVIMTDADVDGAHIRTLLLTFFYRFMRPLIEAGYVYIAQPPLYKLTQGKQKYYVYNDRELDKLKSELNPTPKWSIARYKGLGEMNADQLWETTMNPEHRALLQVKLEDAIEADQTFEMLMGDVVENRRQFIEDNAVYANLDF
Sequence of DNA gyrase (P20831 whole entry): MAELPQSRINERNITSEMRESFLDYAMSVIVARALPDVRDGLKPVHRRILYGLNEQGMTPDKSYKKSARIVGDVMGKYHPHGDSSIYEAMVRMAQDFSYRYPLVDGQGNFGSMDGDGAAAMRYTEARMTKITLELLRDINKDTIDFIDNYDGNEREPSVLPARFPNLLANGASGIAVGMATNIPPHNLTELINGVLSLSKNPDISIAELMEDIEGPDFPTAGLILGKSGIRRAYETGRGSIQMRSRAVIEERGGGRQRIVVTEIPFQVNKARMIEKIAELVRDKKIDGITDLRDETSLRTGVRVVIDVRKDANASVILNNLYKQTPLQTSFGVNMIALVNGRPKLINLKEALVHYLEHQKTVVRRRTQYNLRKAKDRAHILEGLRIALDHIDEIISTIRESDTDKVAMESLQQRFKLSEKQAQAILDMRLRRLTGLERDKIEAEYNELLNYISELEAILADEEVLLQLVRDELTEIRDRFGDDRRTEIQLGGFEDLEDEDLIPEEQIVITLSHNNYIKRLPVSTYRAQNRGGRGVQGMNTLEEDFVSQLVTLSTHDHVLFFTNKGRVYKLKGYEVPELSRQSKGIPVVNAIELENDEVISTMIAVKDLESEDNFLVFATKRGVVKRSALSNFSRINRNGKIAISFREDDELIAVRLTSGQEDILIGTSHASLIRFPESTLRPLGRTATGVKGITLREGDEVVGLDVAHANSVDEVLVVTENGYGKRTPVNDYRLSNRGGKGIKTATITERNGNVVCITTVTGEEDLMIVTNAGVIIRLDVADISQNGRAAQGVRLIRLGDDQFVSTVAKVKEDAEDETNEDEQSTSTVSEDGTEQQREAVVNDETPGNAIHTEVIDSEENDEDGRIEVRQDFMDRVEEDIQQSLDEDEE
Sequence of DNA gyrase (Staphylococcus aureus) (P0A0K8 2-644 limits assumed): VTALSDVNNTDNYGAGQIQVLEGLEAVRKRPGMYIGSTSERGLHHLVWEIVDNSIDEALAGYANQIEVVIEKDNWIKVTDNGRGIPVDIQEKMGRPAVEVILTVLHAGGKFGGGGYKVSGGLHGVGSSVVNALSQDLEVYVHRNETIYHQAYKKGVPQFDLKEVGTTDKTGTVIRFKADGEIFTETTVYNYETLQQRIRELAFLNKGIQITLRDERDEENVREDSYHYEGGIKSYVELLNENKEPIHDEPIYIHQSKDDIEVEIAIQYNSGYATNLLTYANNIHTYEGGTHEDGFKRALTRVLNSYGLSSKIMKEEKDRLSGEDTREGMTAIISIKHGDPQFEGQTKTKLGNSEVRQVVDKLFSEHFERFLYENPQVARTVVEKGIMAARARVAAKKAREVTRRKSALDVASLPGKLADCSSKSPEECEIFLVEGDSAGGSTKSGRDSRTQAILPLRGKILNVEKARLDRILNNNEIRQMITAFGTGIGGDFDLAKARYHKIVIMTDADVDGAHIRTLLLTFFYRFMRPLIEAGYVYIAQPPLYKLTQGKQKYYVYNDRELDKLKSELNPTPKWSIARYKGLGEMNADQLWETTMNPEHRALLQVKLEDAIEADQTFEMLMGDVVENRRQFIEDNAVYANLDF
Sequence of DNA gyrase (Staphylococcus aureus) (P20831 whole entry partner): as the sequence (P20831 whole entry) above
Sequence of Voltage-gated inwardly rectifying potassium channel KCNH2 (Q12809 whole entry): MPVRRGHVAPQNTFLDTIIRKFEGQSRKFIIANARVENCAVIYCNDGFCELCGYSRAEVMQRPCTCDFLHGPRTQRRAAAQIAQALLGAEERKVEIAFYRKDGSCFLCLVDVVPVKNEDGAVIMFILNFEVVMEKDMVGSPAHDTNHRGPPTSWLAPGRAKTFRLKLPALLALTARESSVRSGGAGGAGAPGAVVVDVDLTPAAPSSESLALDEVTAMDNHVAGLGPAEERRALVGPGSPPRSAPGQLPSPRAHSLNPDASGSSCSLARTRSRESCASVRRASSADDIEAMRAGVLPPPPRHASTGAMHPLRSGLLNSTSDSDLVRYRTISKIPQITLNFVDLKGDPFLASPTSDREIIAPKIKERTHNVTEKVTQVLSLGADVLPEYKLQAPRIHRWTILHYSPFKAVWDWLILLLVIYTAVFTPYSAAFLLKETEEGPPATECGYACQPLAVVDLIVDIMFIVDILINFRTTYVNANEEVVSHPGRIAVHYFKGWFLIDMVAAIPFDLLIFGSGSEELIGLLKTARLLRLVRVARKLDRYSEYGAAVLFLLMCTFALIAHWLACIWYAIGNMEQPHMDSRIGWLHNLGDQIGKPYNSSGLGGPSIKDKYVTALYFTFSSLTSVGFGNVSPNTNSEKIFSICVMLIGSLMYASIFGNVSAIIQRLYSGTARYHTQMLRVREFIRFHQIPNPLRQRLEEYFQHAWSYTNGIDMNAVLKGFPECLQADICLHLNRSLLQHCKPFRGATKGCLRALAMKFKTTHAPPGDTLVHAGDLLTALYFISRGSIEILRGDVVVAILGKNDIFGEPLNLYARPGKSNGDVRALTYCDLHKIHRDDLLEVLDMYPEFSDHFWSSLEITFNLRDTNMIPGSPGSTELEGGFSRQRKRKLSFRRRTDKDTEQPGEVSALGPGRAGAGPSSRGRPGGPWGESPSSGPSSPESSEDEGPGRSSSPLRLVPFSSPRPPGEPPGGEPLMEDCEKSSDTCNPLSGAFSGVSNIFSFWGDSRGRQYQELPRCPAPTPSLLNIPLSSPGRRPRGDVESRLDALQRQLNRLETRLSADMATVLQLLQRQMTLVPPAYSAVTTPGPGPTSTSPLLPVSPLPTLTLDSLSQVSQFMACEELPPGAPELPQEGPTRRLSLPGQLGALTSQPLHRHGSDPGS

| Compound | inhibition [1] | IC50 [2] [µM] | IC50 (DNA gyrase) [µM] | MIC (Staphylococcus aureus [3]) [µg/mL] | MIC (Staphylococcus aureus [4]) [µg/mL] | MIC (Klebsiella pneumoniae) [µg/mL] | MIC (Escherichia coli [5]) [µg/mL] | MIC (Acinetobacter baumannii) [µg/mL] | MIC (Staphylococcus aureus [6]) [µg/mL] | MIC (Staphylococcus aureus [7]) [µg/mL] | MIC (Escherichia coli [8]) [µg/mL] | MIC [9] [µg/mL] | IC50 [10] [µM] | MIC (Staphylococcus aureus [11]) [µg/mL] | MIC (Staphylococcus aureus [12]) [µg/mL] | MIC (Staphylococcus aureus [13]) [µg/mL] | MIC (Enterococcus faecium) [µg/mL] | inhibition [14] | inhibition [15] |
| --- | --- | --- | --- | --- | --- | --- | --- | --- | --- | --- | --- | --- | --- | --- | --- | --- | --- | --- | --- |
| O=C(O)c1cn(C2CC2)c2cc(N3CCNCC3)c(F)cc2c1=O | Active | – | – | – | – | – | – | – | – | – | – | – | – | – | – | – | – | – | – |
| OC(c1ccccc1)(c1ccccc1)C1CCN(CCCOc2ccc(-c3ccccc3)cc2)CC1 | Active | 160 | 50 | 2 (≈ 4.19 µM) | 1 (≈ 2.09 µM) | > 128 | > 128 | > 128 | 2 (≈ 4.19 µM) | 1 (≈ 2.09 µM) | 4 (≈ 8.37 µM) | 1 (≈ 2.09 µM) | 0.14 | – | – | – | – | – | – |
| OC(c1ccccc1)(c1ccccc1)C1CCN(Cc2ccc(-c3ccccc3)cc2)CC1 | Active | 160 | 125 | 4 (≈ 9.23 µM) | – | > 256 | > 256 | > 256 | 8 (≈ 18.5 µM) | – | 2 (≈ 4.61 µM) | – | 0.21 | 8 (≈ 18.5 µM) | 8 (≈ 18.5 µM) | 4 (≈ 9.23 µM) | 8 (≈ 18.5 µM) | – | – |
| CC(C)(C)c1ccc(C(O)CCCN2CCC(C(O)(c3ccccc3)c3ccccc3)CC2)cc1 (centres undefined) [TERFENADINE] | – | 206 | – | – | – | – | – | – | – | – | – | – | – | – | – | – | – | inactive | inactive |
| CC(C)(C)c1ccc(CCCCN2CCC(C(O)(c3ccccc3)c3ccccc3)CC2)cc1 | – | 320 | 93 | – | – | – | – | – | – | 8 (≈ 17.6 µM) | – | – | – | – | – | – | – | – | – |

From ChEMBL document CHEMBL3351553 (J Med Chem, 2014)
